Values after ≈ are worked out from the molar mass of the structure shown. Active and inactive are the calls of the source. The rule behind the calls is not given here.
System: Plasmodium yoelii
Assay: Antimalarial activity against chloroquine-resistant Plasmodium yoelii N-67 infected in Swiss mouse assessed as suppression of parasitaemia level at 50 mg/kg, ip qd for 4 days
Type: functional
Details: route intraperitoneal
How it was run: (§1)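 Swiss mice (22±2 g), groups of five, inoculated with 1×10^6 P. yoelii N-67 parasitized RBC on day 0; compounds as aqueous suspension with a few drops Tween 80, given intraperitoneally in 0.2 mL once daily days 0–3. Parasitemia from thin blood smears days 4–6, group mean % suppression vs untreated controls; survivors counted on day 28.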

Compound	Activity [%]
CCCCNc1nc(Nc2ccccc2)nc(Nc2cccc(Nc3ccnc4cc(Cl)ccc34)c2)n1	100
CCCCNc1nc(Nc2ccc(Nc3ccnc4cc(Cl)ccc34)cc2)nc(Nc2ccccc2C)n1	100
Cc1ccc(Nc2nc(NCCCN3CCOCC3)nc(Nc3cccc(Nc4ccnc5cc(Cl)ccc45)c3)n2)cc1	100
CNc1nc(Nc2ccc(C)cc2)nc(Nc2ccc(Nc3ccnc4cc(Cl)ccc34)cc2)n1	100
CCCCNc1nc(Nc2ccccc2)nc(Nc2ccc(Nc3ccnc4cc(Cl)ccc34)cc2)n1	100
CCN1CCN(c2nc(Nc3ccccc3)nc(Nc3ccc(Nc4ccnc5cc(Cl)ccc45)cc3)n2)CC1	100

System: Plasmodium yoelii
Assay: Antimalarial activity against chloroquine-resistant Plasmodium yoelii N-67 infected in Swiss mouse assessed as mouse survival at 50 mg/kg, ip qd for 4 days
Type: functional, organism-based
Set-up: dose 50 mg/kg
Details: not given
How it was run: as §1

Compound	Activity
CCCCNc1nc(Nc2ccccc2)nc(Nc2cccc(Nc3ccnc4cc(Cl)ccc34)c2)n1	inactive
CCCCNc1nc(Nc2ccc(Nc3ccnc4cc(Cl)ccc34)cc2)nc(Nc2ccccc2C)n1	inactive
Cc1ccc(Nc2nc(NCCCN3CCOCC3)nc(Nc3cccc(Nc4ccnc5cc(Cl)ccc45)c3)n2)cc1	inactive
CNc1nc(Nc2ccc(C)cc2)nc(Nc2ccc(Nc3ccnc4cc(Cl)ccc34)cc2)n1	inactive
CCCCNc1nc(Nc2ccccc2)nc(Nc2ccc(Nc3ccnc4cc(Cl)ccc34)cc2)n1	inactive
CCN1CCN(c2nc(Nc3ccccc3)nc(Nc3ccc(Nc4ccnc5cc(Cl)ccc45)cc3)n2)CC1	inactive

System: not listed separately
Assay: Inhibition of beta-hematin formation after 16 hrs
Type: functional
Details: not given
How it was run: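 Plasma came from male Swiss mice (15–20 g) infected with 1 × 10⁵ infected RBCs. Blood was drawn at 50% parasitemia by cardiac puncture into 2.0% citrate and spun at 4 °C. Hemin substrate ([…]) and compound were incubated in 100 mM acetate buffer, pH 5.1, at 37 °C for 16 h with shaking. The pellet was washed in SDS buffers. IC50 was the mean of three experiments in triplicate.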

Compound	IC50 [µg/mL]
CCCCNc1nc(Nc2ccccc2)nc(Nc2cccc(Nc3ccnc4cc(Cl)ccc34)c2)n1	2.55 (≈ 4.99 µM)
CCCCNc1nc(Nc2ccc(Nc3ccnc4cc(Cl)ccc34)cc2)nc(Nc2ccccc2C)n1	2.96 (≈ 5.64 µM)
Cc1ccc(Nc2nc(NCCCN3CCOCC3)nc(Nc3cccc(Nc4ccnc5cc(Cl)ccc45)c3)n2)cc1	2.7 (≈ 4.53 µM)
CCN(CC)CCCC(C)Nc1ccnc2cc(Cl)ccc12 (stereo not drawn) [CHLOROQUINE]	3.65 (≈ 11.4 µM)
CNc1nc(Nc2ccc(C)cc2)nc(Nc2ccc(Nc3ccnc4cc(Cl)ccc34)cc2)n1	3.16 (≈ 6.54 µM)
CCCCNc1nc(Nc2ccccc2)nc(Nc2ccc(Nc3ccnc4cc(Cl)ccc34)cc2)n1	3.08 (≈ 6.03 µM)
CCN1CCN(c2nc(Nc3ccccc3)nc(Nc3ccc(Nc4ccnc5cc(Cl)ccc45)cc3)n2)CC1	2.69 (≈ 4.87 µM)

System: Plasmodium falciparum 3D7
Assay: Selectivity index, IC50 for african green monkey Vero cells to IC50 for Plasmodium falciparum 3D7
Details: not given

Compound	Selectivity Index
CCN(CC)CCNc1nc(Nc2ccccc2)nc(Nc2ccc(Nc3ccnc4cc(Cl)ccc34)cc2)n1	79.47
CCN1CCN(c2nc(Nc3ccc(Nc4ccnc5cc(Cl)ccc45)cc3)nc(Nc3ccccc3C)n2)CC1	2.58
CCCCNc1nc(Nc2ccc(C)cc2)nc(Nc2ccc(Nc3ccnc4cc(Cl)ccc34)cc2)n1	101.03
Clc1ccc2c(Nc3cccc(Nc4nc(NCCCN5CCOCC5)nc(Nc5ccccc5)n4)c3)ccnc2c1	90.51
CCN1CCN(c2nc(Nc3ccccc3)nc(Nc3cccc(Nc4ccnc5cc(Cl)ccc45)c3)n2)CC1	90.51
CCCCNc1nc(Nc2ccccc2)nc(Nc2cccc(Nc3ccnc4cc(Cl)ccc34)c2)n1	156.25
CN1CCN(c2nc(Nc3ccc(Nc4ccnc5cc(Cl)ccc45)cc3)nc(N3CCCCC3)n2)CC1	106.35
CCCCNc1nc(Nc2ccc(Nc3ccnc4cc(Cl)ccc34)cc2)nc(Nc2ccccc2C)n1	821.15
Cc1ccc(Nc2nc(NCCCN3CCOCC3)nc(Nc3cccc(Nc4ccnc5cc(Cl)ccc45)c3)n2)cc1	321.48
CCN(CC)CCNc1nc(Nc2ccc(Nc3ccnc4cc(Cl)ccc34)cc2)nc(N2CCCCC2)n1	59.71
Cc1ccccc1Nc1nc(Nc2ccc(Nc3ccnc4cc(Cl)ccc34)cc2)nc(N2CCN(C)CC2)n1	16.33
CNc1nc(Nc2ccc(C)cc2)nc(Nc2ccc(Nc3ccnc4cc(Cl)ccc34)cc2)n1	491.91
Cc1ccc(Nc2nc(Nc3ccc(Nc4ccnc5cc(Cl)ccc45)cc3)nc(N3CCN(C)CC3)n2)cc1	36.39
CCCCNc1nc(Nc2ccccc2)nc(Nc2ccc(Nc3ccnc4cc(Cl)ccc34)cc2)n1	287.22
Clc1ccc2c(Nc3ccc(Nc4nc(NC5CCCCC5)nc(N5CCCCC5)n4)cc3)ccnc2c1	189.52
Cc1ccc(Nc2nc(Nc3cccc(Nc4ccnc5cc(Cl)ccc45)c3)nc(N3CCN(C)CC3)n2)cc1	226.18
Cc1ccc(Nc2nc(N)nc(Nc3ccc(Nc4ccnc5cc(Cl)ccc45)cc3)n2)cc1	134.89
CN1CCN(c2nc(Nc3ccccc3)nc(Nc3cccc(Nc4ccnc5cc(Cl)ccc45)c3)n2)CC1	223.4
CN1CCN(c2nc(Nc3ccccc3)nc(Nc3ccc(Nc4ccnc5cc(Cl)ccc45)cc3)n2)CC1	92.06

Compound	Selectivity Index
Cc1ccccc1Nc1nc(NCc2ccccc2)nc(Nc2ccc(Nc3ccnc4cc(Cl)ccc34)cc2)n1	2129.68
Nc1nc(Nc2ccccc2)nc(Nc2ccc(Nc3ccnc4cc(Cl)ccc34)cc2)n1	132.63
CNc1nc(Nc2ccc(Nc3ccnc4cc(Cl)ccc34)cc2)nc(Nc2ccccc2C)n1	240.35
Cc1ccccc1Nc1nc(Nc2ccc(Nc3ccnc4cc(Cl)ccc34)cc2)nc(NC2CCCCC2)n1	449.8
CCN1CCN(c2nc(Nc3ccc(C)cc3)nc(Nc3ccc(Nc4ccnc5cc(Cl)ccc45)cc3)n2)CC1	35.61
CCN1CCN(c2nc(Nc3ccc(C)cc3)nc(Nc3cccc(Nc4ccnc5cc(Cl)ccc45)c3)n2)CC1	229.5
CCN(CC)CCNc1nc(Nc2ccc(C)cc2)nc(Nc2ccc(Nc3ccnc4cc(Cl)ccc34)cc2)n1	64.38
CCN(CC)CCNc1nc(Nc2ccc(Nc3ccnc4cc(Cl)ccc34)cc2)nc(Nc2ccccc2C)n1	136.49
CCN1CCN(c2nc(Nc3ccccc3)nc(Nc3ccc(Nc4ccnc5cc(Cl)ccc45)cc3)n2)CC1	192.66
Clc1ccc2c(Nc3ccc(Nc4nc(NCc5ccccc5)nc(N5CCCCC5)n4)cc3)ccnc2c1	98.42
CNc1nc(Nc2ccccc2)nc(Nc2ccc(Nc3ccnc4cc(Cl)ccc34)cc2)n1	290.68
Cc1ccc(Nc2nc(NCc3ccccc3)nc(Nc3ccc(Nc4ccnc5cc(Cl)ccc45)cc3)n2)cc1	79.44
Clc1ccc2c(Nc3ccc(Nc4nc(NCc5ccccc5)nc(Nc5ccccc5)n4)cc3)ccnc2c1	151.04
Cc1ccccc1Nc1nc(N)nc(Nc2ccc(Nc3ccnc4cc(Cl)ccc34)cc2)n1	163.54
Cc1ccccc1Nc1nc(NCCCN2CCOCC2)nc(Nc2ccc(Nc3ccnc4cc(Cl)ccc34)cc2)n1	418.75
Cc1ccc(Nc2nc(Nc3ccc(Nc4ccnc5cc(Cl)ccc45)cc3)nc(NC3CCCCC3)n2)cc1	137.42
Clc1ccc2c(Nc3ccc(Nc4nc(Nc5ccccc5)nc(NC5CCCCC5)n4)cc3)ccnc2c1	76.97
CCN(CC)CCNc1nc(Nc2ccccc2)nc(Nc2cccc(Nc3ccnc4cc(Cl)ccc34)c2)n1	135.37

System: Plasmodium falciparum
Assay: Antimalarial activity against chloroquine-sensitive Plasmodium falciparum 3D7 infected in erythrocytes after 72 hrs by syber green 1 assay
Details: 3D7, 72 h

Compound	IC50 [nM]
CCN(CC)CCNc1nc(Nc2ccccc2)nc(Nc2ccc(Nc3ccnc4cc(Cl)ccc34)cc2)n1	60.4
CCN1CCN(c2nc(Nc3ccc(Nc4ccnc5cc(Cl)ccc45)cc3)nc(Nc3ccccc3C)n2)CC1	102
CCCCNc1nc(Nc2ccc(C)cc2)nc(Nc2ccc(Nc3ccnc4cc(Cl)ccc34)cc2)n1	44.5
Clc1ccc2c(Nc3cccc(Nc4nc(NCCCN5CCOCC5)nc(Nc5ccccc5)n4)c3)ccnc2c1	111
CCN1CCN(c2nc(Nc3ccccc3)nc(Nc3cccc(Nc4ccnc5cc(Cl)ccc45)c3)n2)CC1	60.1
CCCCNc1nc(Nc2ccccc2)nc(Nc2cccc(Nc3ccnc4cc(Cl)ccc34)c2)n1	26.3
CN1CCN(c2nc(Nc3ccc(Nc4ccnc5cc(Cl)ccc45)cc3)nc(N3CCCCC3)n2)CC1	34.8
CCCCNc1nc(Nc2ccc(Nc3ccnc4cc(Cl)ccc34)cc2)nc(Nc2ccccc2C)n1	31.5
Cc1ccc(Nc2nc(NCCCN3CCOCC3)nc(Nc3cccc(Nc4ccnc5cc(Cl)ccc45)c3)n2)cc1	34.6
CCN(CC)CCNc1nc(Nc2ccc(Nc3ccnc4cc(Cl)ccc34)cc2)nc(N2CCCCC2)n1	38.8
Cc1ccccc1Nc1nc(Nc2ccc(Nc3ccnc4cc(Cl)ccc34)cc2)nc(N2CCN(C)CC2)n1	18.9
CNc1nc(Nc2ccc(C)cc2)nc(Nc2ccc(Nc3ccnc4cc(Cl)ccc34)cc2)n1	6.41
Cc1ccc(Nc2nc(Nc3ccc(Nc4ccnc5cc(Cl)ccc45)cc3)nc(N3CCN(C)CC3)n2)cc1	12.4
CCCCNc1nc(Nc2ccccc2)nc(Nc2ccc(Nc3ccnc4cc(Cl)ccc34)cc2)n1	18.5
Clc1ccc2c(Nc3ccc(Nc4nc(NC5CCCCC5)nc(N5CCCCC5)n4)cc3)ccnc2c1	313
Cc1ccc(Nc2nc(Nc3cccc(Nc4ccnc5cc(Cl)ccc45)c3)nc(N3CCN(C)CC3)n2)cc1	43.2
Cc1ccc(Nc2nc(N)nc(Nc3ccc(Nc4ccnc5cc(Cl)ccc45)cc3)n2)cc1	11.9
CN1CCN(c2nc(Nc3ccccc3)nc(Nc3cccc(Nc4ccnc5cc(Cl)ccc45)c3)n2)CC1	47.2
CN1CCN(c2nc(Nc3ccccc3)nc(Nc3ccc(Nc4ccnc5cc(Cl)ccc45)cc3)n2)CC1	5.85

Compound	IC50 [nM]
Cc1ccccc1Nc1nc(NCc2ccccc2)nc(Nc2ccc(Nc3ccnc4cc(Cl)ccc34)cc2)n1	27.8
Nc1nc(Nc2ccccc2)nc(Nc2ccc(Nc3ccnc4cc(Cl)ccc34)cc2)n1	41.5
CNc1nc(Nc2ccc(Nc3ccnc4cc(Cl)ccc34)cc2)nc(Nc2ccccc2C)n1	37.6
Cc1ccccc1Nc1nc(Nc2ccc(Nc3ccnc4cc(Cl)ccc34)cc2)nc(NC2CCCCC2)n1	163
CCN1CCN(c2nc(Nc3ccc(C)cc3)nc(Nc3ccc(Nc4ccnc5cc(Cl)ccc45)cc3)n2)CC1	11.9
CCN1CCN(c2nc(Nc3ccc(C)cc3)nc(Nc3cccc(Nc4ccnc5cc(Cl)ccc45)c3)n2)CC1	41
CCN(CC)CCNc1nc(Nc2ccc(C)cc2)nc(Nc2ccc(Nc3ccnc4cc(Cl)ccc34)cc2)n1	82.8
CCN(CC)CCNc1nc(Nc2ccc(Nc3ccnc4cc(Cl)ccc34)cc2)nc(Nc2ccccc2C)n1	26.1
CCN1CCN(c2nc(Nc3ccccc3)nc(Nc3ccc(Nc4ccnc5cc(Cl)ccc45)cc3)n2)CC1	5.92
Clc1ccc2c(Nc3ccc(Nc4nc(NCc5ccccc5)nc(N5CCCCC5)n4)cc3)ccnc2c1	235
CNc1nc(Nc2ccccc2)nc(Nc2ccc(Nc3ccnc4cc(Cl)ccc34)cc2)n1	19
Cc1ccc(Nc2nc(NCc3ccccc3)nc(Nc3ccc(Nc4ccnc5cc(Cl)ccc45)cc3)n2)cc1	63.5
Clc1ccc2c(Nc3ccc(Nc4nc(NCc5ccccc5)nc(Nc5ccccc5)n4)cc3)ccnc2c1	33.6
Cc1ccccc1Nc1nc(N)nc(Nc2ccc(Nc3ccnc4cc(Cl)ccc34)cc2)n1	29.6
Cc1ccccc1Nc1nc(NCCCN2CCOCC2)nc(Nc2ccc(Nc3ccnc4cc(Cl)ccc34)cc2)n1	13.4
Cc1ccc(Nc2nc(Nc3ccc(Nc4ccnc5cc(Cl)ccc45)cc3)nc(NC3CCCCC3)n2)cc1	74
Clc1ccc2c(Nc3ccc(Nc4nc(Nc5ccccc5)nc(NC5CCCCC5)n4)cc3)ccnc2c1	64.8
CCN(CC)CCNc1nc(Nc2ccccc2)nc(Nc2cccc(Nc3ccnc4cc(Cl)ccc34)c2)n1	292
